STAT3 blocker: IL-6 driven STAT3 reporter inhibitors, primary screen, U3A cells, luciferase, luminescence, MLSCN library. 190,000 compounds, 0.89% hits. AID 862, 2007. inhibition, % at 5.5 µM. IL-6 STAT3-luciferase reporter; host cell line lacks STAT1;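 active = inhibition above the mean inhibition across all screened compounds plus 3 SD, cut at about 44% in these data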;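 note: 0% = DMSO only wells and 100% = 100 µM nifuroxazide control wells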
STAT1 act-1: STAT1 signaling activators, primary screen, cell-based, HTS, luciferase reporter. activation (% of control), % at 5.5 µM. NIH 3T3 STAT1-luciferase reporter, IFN-gamma, luminescence; 100% = IFN-gamma alone, no compound. 200,000 compounds, 2.6% hits;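 active = activation above the screen-wide mean activation plus 3 SD, cut at about 130% in these data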;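 note: raw ratio to IFN-gamma control signal so 100% means no change and 0% no light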
NF-kB expr up: activators of NF-kB expression in neurons, primary screen, cell-based, HTS | human neuronal cells, NF-kB reporter expression; stronger effect = higher value | fold change at 12.5 µM | 190,000 compounds, 1.6% hits; in the data active = fold change above about 3.3
STAT3 act-1: IL-6 driven STAT3 reporter potentiators, primary screen, U3A cells, luciferase, luminescence, MLSCN library; 190,000 compounds, 0.91% hits; IL-6 STAT3-luciferase reporter; 100% = signal with IL-6 EC80 alone; activation (% of control), % at 5.6 µM; AID 871, 2007;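 active = activation above the screen-wide mean of compound activation plus 3 SD, cut at about 130% in these data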;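 note: 0% = background luminescence of wells with medium and substrate only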
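Test system: STAT3-luciferase reporter U3A cells; Detection: reporter luminescence signal; Times: 1 h compound pre-exposure, 6 h IL-6 stimulation, 37 °C; Benchmarks: IL-6-only high control; Also added: IL-6 stimulus at 33 ng/mL final.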
APP 5'UTR act: activators of APP 5'UTR luciferase reporter, primary screen, SH-SY5Y cells | SH-SY5Y APP 5'UTR luciferase reporter, luminescence; zero percent = DMSO vehicle wells | activation, % at 2 µM | 190,000 compounds, 1% hits;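 active = activation above a set limit, based on mean plus 3 SD of controls, cut at about 140% in these data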
STAT1 inh: STAT1 signaling inhibitors, primary screen, cell-based, HTS, luciferase reporter | NIH 3T3 STAT1-luciferase reporter, IFN-gamma, luminescence | inhibition, % at 5.5 µM | 200,000 compounds, 0.35% hits | AID 920, 2007;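 active = inhibition above a set limit, the mean inhibition across all tested compounds plus 3 SD, cut at about 34% in these data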;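 note: 0% = IFN-gamma with DMSO and 100% = IFN-gamma with 300 µM nifuroxazide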
STAT3 act-2: STAT3 reporter potentiators, retest of hits, confirmation, U3A cells, luciferase, luminescence | shares compounds with STAT3 act-1 | IL-6 potentiation; U3A cells lack STAT1; 100 means same as IL-6 alone | potentiation (% of control), % at 5.7 µM | 1,200 compounds, 64% hits | AID 1267, 2008;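 active = percent activation of the STAT3 luciferase reporter above a set limit taken from the earlier primary screen, cut at about 130% in these data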;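 note: 0% = background signal of medium plus substrate and 100% = median of IL-6 with DMSO wells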
NFkB act STAT3ct: NF-kB reporter activators in human cells, counter-screen for STAT3 activator project; activation (% of control), % at 5.7 µM; NF-kappaB reporter activation; 1,200 compounds, 11% hits; shares compounds with STAT3 act-1; in the data active = activation above about 120%;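 note: reporter induced by TNF-alpha stimulation; 100% = median of stimulated DMSO wells and 0% = no signal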
STAT1 act-2: STAT1 reporter activators, IFN-gamma induced, counter-screen for STAT3 activator project, cell-based, NIH 3T3, luciferase luminescence. 1,200 compounds, 13% hits. activation (% of control), % at 5.7 µM. shares compounds with STAT3 act-1. NIH 3T3 STAT1-luciferase reporter. AID 1318, 2008;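 active = activation above the solvent-only control well mean plus 3 SD, set per screening run, cut at about 120% in these data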;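 note: 100% = IFN-gamma with DMSO median signal so 100% means no change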
* marks the source's active call; other numbers are inactive results; x = no result shown. Rows were chosen to be rich in hits. Some 4.9% of all compounds tested hit in one or more screens of this group.

SMILES	STAT3 blocker	STAT1 act-1	NF-kB expr up	STAT3 act-1	APP 5'UTR act	STAT1 inh	STAT3 act-2	NFkB act STAT3ct	STAT1 act-2
O=C(COC(=O)c1n[nH]c2ccccc12)Nc1cccc(S(=O)(=O)N2CCOCC2)c1	14	85	1	95	-3	14	x	x	x
COc1ccc(OC)c(Nc2nc3nonc3nc2N2CCCCC2)c1	-72	96	1.1	163*	-9	4	99	112	113
Cc1cc(-c2ccc(Br)s2)nc(-n2cccc2)n1	-38	95	1.3	136*	12	2	130	99	86
Cc1oc(/N=C/c2ccccc2O)c(C#N)c1C	-49	105	1.1	146*	-1	-5	157*	106	101
COc1cc([C@@H]2c3cc4c(cc3[C@H](O)[C@H]3COC(=O)[C@H]23)OCO4)cc(OC)c1OC	-57	113	3.9*	152*	-94	-14	118	164*	108
Cc1ccc(S(=O)(=O)N(C)c2ccc(C(=O)Nc3c(C)n(C)n(-c4ccccc4)c3=O)cc2)cc1	9	100	x	98	26	0	x	x	x
COCCSc1nnc(NC(=O)c2ccc(OC)c([N+](=O)[O-])c2)s1	5	105	1.1	98	-10	-6	x	x	x
CN(C)c1cnn(-c2ccccc2)c(=O)c1Cl	-10	108	1.7	106	-2	-6	x	x	x
Clc1ccc(/C=C\c2nccc3c2[nH]c2ccccc23)cc1	-59	103	1.4	148*	-5	-4	145*	108	100
CCC1=Nc2ccccc2NC2=C1C(=O)CCC2	-77	124	0.99	166*	10	-23	160*	119	123*
COc1ccc(Br)cc1C(=O)Nc1ccccc1-c1ccccc1	-48	96	0.85	138*	2	4	135*	102	96
Cc1ccc(OCC(=O)c2c[nH]c3ccccc23)c([N+](=O)[O-])n1	-59	116	1.1	158*	13	-19	165*	103	107
COC(=O)Cc1csc(Nc2ccc(F)c(Cl)c2)n1	15	108	1.1	94	3	-10	x	x	x
Brc1ccc(-c2cnco2)cc1	13	102	1.4	93	3	-5	x	x	x
COc1ccc(-c2nnc(SCC#N)o2)cc1	17	104	1.5	89	-7	-4	x	x	x
CC(=O)c1ccc(NC(=O)/C=C/c2ccc(C)cc2)cc1	9	107	1.4	91	10	-8	x	x	x
CN(C)C(=O)COC(=O)c1ccccc1NC(=O)c1ccco1	6	101	1.1	100	22	0	x	x	x
COc1ccc(Br)cc1C(=O)Nc1cccc(C)c1	-67	98	1.1	157*	15	2	139*	107	95
O=C(Nc1ccc(Cl)cn1)c1ccc2ccccc2n1	-82	112	3.2	178*	10	-14	192*	130*	137*
COc1cccc(C(=O)COC(=O)CCC(=O)NC2CCCCC2)c1	5	105	0.97	97	2	-7	x	x	x
Cc1nc(NC(=S)NC(=O)c2cccs2)ccc1Br	-49	101	2.2	148*	68	-1	173*	110	114
COc1ccc(/C=N/OCC(=O)NCc2cccs2)c(OC)c1	-11	108	1	105	16	-9	x	x	x
C(=N\Nc1ncnc2sc3c(c12)CCC3)/c1cccs1	-59	93	0.68	152*	-1	8	142*	110	95
Cc1cc2ccccn2c1C(=O)Nc1ccc(Cl)cc1	-62	119	1.1	156*	89	-20	166*	114	118
COc1ccc(S(=O)(=O)Nc2ccccc2C(N)=O)cc1OC	22	101	1.1	89	11	-2	x	x	x
SMILES	STAT3 blocker	STAT1 act-1	NF-kB expr up	STAT3 act-1	APP 5'UTR act	STAT1 inh	STAT3 act-2	NFkB act STAT3ct	STAT1 act-2
Fc1ccc(-c2nnc(CSc3nnc4ccccn34)o2)cc1	-8	124	2	105	10	-26	x	x	x
CC1=NN(c2ccc(Cl)cc2)C(=O)C1C(c1cccc(O)c1)c1c(C)[nH]n(-c2ccc(Cl)cc2)c1=O (stereo not drawn)	-53	100	1	146*	x	0	160*	103	104
O=[N+]([O-])c1ccc(COn2nnc3ccccc32)cc1	19	115	1.1	88	-12	-20	x	x	x
CSc1nc2ccc(NC(=O)C3=NNC(=O)CC3)cc2s1	-40	114	1.4	141*	-1	-16	151*	104	100
O=C(Cc1cn2ccsc2n1)NCc1ccccc1	4	93	1.3	99	10	7	x	x	x
Oc1cccc(C2c3[nH]c4ccccc4c3CCN2Cc2ccoc2)c1 (stereo not drawn)	-40	90	1.2	138*	7	8	137*	102	94
Cc1cccc(N=C2NN=C(c3ccccc3F)CS2)c1C	9	119	2.1	94	40	-22	x	x	x
N#Cc1c(Cl)c(Cl)c2nnc(-c3ccc(Br)cc3)n2c1Cl	-54	92	1.2	154*	-1	8	152*	106	95
CCOCC(=O)Nc1cc(Cl)ccc1C	9	104	1.1	96	9	-6	x	x	x
COc1ccc(NC(=O)c2sc(SC)nc2N)cc1	-35	124	3	136*	77	-25	162*	127*	150*
CC(=O)n1cc(C(C[N+](=O)[O-])SCCN)c2ccccc21 (stereo not drawn)	-47	98	1.1	141*	4	2	138*	113	98

High-throughput results as filed in PubChem BioAssay.
